Source: publication PMC2767302 (Circulation, 2008)

Legend:
[1] = tested on: normal conscious dogs; assay: Mean arterial pressure after acute oral administration in normal conscious dogs; assay type: in vivo, dog; conditions: oral 350 μg/kg, n=6, up to 240 min
In short: (§1)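 Adult male mongrel dogs (15-20 kg) with a femoral arterial port were fed 100 mEq/day sodium for 5 days, with water ad lib and sling acclimation. On the study day they were fasted and kept 30 min in a sling while conscious. Randomized single oral 350 μg/kg dose (conjugate n=5; unconjugated peptide n=6; vehicle n=6). MAP and blood were taken at baseline and 10–240 min. Plasma hBNP and cGMP were measured by radioimmunoassay. Mean ± SEM; repeated-measures ANOVA with Bonferroni.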

[2] = tested on: plasma cGMP; assay type: in vivo, dog; conditions: oral 350 μg/kg; normal conscious dogs; n=6
In short: as §1

[3] = native BNP; quoted in the discussion, no reference given; cited from earlier work

## native hBNP: native human B-type natriuretic peptide, 32 amino acid mature form
[1]
  MAP response throughout the study (in words): did not change
[2]
  Plasma cGMP response (in words): not statistically different from baseline levels
[3]
  Half life: approximately 20 minutes
